High-throughput results (PubChem BioAssay)
hERG protect – compounds protecting human hERG from proarrhythmic drug block | CHO-hERG, FluxOR thallium flux, dofetilide IC70 present | activation (rescue from dofetilide block), less the hit threshold, % at 10 µM | actives 0.51% (n = 310,000) | AID 1511;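 active = activation above the mean of controls blocked by dofetilide plus 5 SD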;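 note: thallium influx through hERG after potassium depolarization seen as dye fluorescence rise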
KCNK9 block – blocks the human KCNK9 two-pore domain potassium channel | Q9NPC2 | HEK293 KCNK9, FluxOR thallium flux fluorescence; hits give low values | actives 1.2% (n = 310,000) | B-score at 10 µM;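 active = ratio B-score over 3 SD below the library mean, with starting fluorescence within 5 SD of its mean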;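 note: negative B-score means less thallium flux so channel inhibition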
Target sequence (Q9NPC2 whole entry, looked up, the tested form may be a part): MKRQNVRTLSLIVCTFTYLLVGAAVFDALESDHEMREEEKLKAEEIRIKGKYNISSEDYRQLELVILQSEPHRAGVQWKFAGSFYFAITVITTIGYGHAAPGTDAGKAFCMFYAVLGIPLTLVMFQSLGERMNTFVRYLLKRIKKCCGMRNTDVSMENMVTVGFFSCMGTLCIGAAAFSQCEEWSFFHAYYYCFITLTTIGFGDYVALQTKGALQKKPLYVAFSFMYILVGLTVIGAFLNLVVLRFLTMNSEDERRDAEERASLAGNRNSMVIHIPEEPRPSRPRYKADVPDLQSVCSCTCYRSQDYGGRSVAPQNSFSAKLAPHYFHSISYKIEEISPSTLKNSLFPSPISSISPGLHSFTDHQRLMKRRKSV
KCNQ1 inh – human KCNQ1 channel inhibition; P51787; CHO-K1 KCNQ1, FluxOR thallium flux fluorescence; hits give high values; B-score at 10 µM; actives 1.3% (n = 310,000); AID 2642;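 active = compounds whose thallium flux B-score, printed positive for inhibition, exceeds three library SD while starting fluorescence stays within three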;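 note: channel opened by potassium depolarization with thallium stimulus after 20 min compound exposure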
Kir21 block – Kir2.1 (mouse) channel inhibition; AID 1672; HEK293-Kir2.1, FluxOR thallium flux fluorescence; hits give low values; B-score at 10 µM; actives 0.85% (n = 310,000);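 active = fluorescence ratio B-score at or below minus 3 SD of library scores, with starting-brightness B-score within 2 SD, cut at about -4.2 in these data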;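 note: channel flux triggered by added potassium and thallium sulfate stimulus; B-score of peak minus minimum fluorescence over baseline after thallium stimulus; more negative B-score means stronger Kir2.1 block with less thallium influx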
KCNQ1 pot – potentiates or activates the human KCNQ1 potassium channel; P51787; CHO-K1 KCNQ1, thallium flux FluxOR fluorescence; hits give high values; B-score at 10 µM; actives 0.35% (n = 310,000); AID 2648;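 active = fluorescence ratio B-score, a plate-corrected score, at least three library SD, with initial intensity B-score within 5 SD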
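Schedule – 37 °C overnight plating, 90-min dark dye load, 20-min compound pretreatment · System – stable KCNQ1 CHO-K1 line · Probe or stimulus – thallium- and potassium-containing depolarizing buffer · Measured by – kinetic FluxOR fluorescence, 10 s baseline plus 110 s post-stimulus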
KCNK3 block – human KCNK3 channel inhibition, primary screen; O14649; CHO-KCNK3 thallium flux, FluxOR fluorescence; hits give low values; B-score at 10 µM; actives 0.84% (n = 340,000);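 active = B-score under library mean minus 4 SD, starting fluorescence ratio at most library mean plus 5 SD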;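 note: more negative B-score means stronger inhibition of thallium flux through KCNK3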
Target sequence (O14649 whole entry, looked up): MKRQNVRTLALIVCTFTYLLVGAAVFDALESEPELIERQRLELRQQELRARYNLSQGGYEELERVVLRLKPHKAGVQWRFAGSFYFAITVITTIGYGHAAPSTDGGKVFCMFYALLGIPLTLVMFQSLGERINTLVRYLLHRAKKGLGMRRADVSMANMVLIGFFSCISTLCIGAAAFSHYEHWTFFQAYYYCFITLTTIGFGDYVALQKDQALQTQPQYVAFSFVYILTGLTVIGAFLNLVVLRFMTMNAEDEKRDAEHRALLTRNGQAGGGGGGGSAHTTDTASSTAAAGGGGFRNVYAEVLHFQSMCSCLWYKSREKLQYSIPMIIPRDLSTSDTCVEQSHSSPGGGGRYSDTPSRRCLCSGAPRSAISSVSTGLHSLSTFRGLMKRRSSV
KCNQ1 block val – confirmation of human KCNQ1 potassium channel inhibitors; AID 588353; shares compounds with KCNQ1 inh; actives 93% (n = 1,600); inhibition, % at 10 µM; KCNQ1 cell line, FluxOR thallium flux fluorescence;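 active = primary screen active, with duplicate mean exceeding buffer control mean plus 3 SD of buffer wells, cut at about 28% in these data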;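 note: 0% = buffer control ratio and 100% = XE991 inhibitor control ratio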
CHO KCNQ1 ctr – KCNQ1 inhibitor counter-screen hit in parental CHO cells. shares compounds with KCNQ1 inh. parental CHO-K1, FluxOR thallium flux fluorescence ratio; hits give low values; zero means no signal rise above baseline. fluorescence ratio (Tl flux) at 10 µM. actives 21% (n = 1,600). AID 588366;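 active = mean of duplicate thallium-flux fluorescence ratios in parental host cells more than 5 SD below the buffer control mean, cut at about 0.38 in these data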;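 note: ratio is peak minus minimum fluorescence divided by baseline fluorescence; actives read low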
KCNQ1 APC inh – blocks human KCNQ1 current in automated patch clamp; shares compounds with KCNQ1 inh; KCNQ1-CHO cells; calls only at 10 µM; actives 20% (n = 490); AID 624120;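 active = KCNQ1 current drop exceeding 3 SD of negative control wells, seen in both duplicate runs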;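 note: steady state current during a 2 s step from -80 to +40 mV; negative values mean current inhibition and positive values mean potentiation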
KCNQ2 inh – KCNQ1 inhibitor that also blocks rat KCNQ2 channel. shares compounds with KCNQ1 inh. KCNQ2 cells, FluxOR thallium flux fluorescence. inhibition, % at 10 µM. actives 71% (n = 1,600). AID 651746;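 active = mean percent inhibition of the KCNQ2 thallium signal more than 5 SD above the buffer-only control wells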;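 note: KCNQ2 expressed in CHO cells; 0% = buffer control wells and 100% = XE-991 inhibitor control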
KCNQ1 KCNE1 spec – human KCNQ1/KCNE1 inhibition in KCNQ1 specificity screen | actives 77% (n = 1,600) | inhibition, % at 10 µM | shares compounds with KCNQ1 inh | KCNQ1/KCNE1 cells, FluxOR thallium flux fluorescence;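 active = mean percent inhibition of duplicate wells above the buffer-only control mean plus 3 SD of those controls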;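 note: 0% = buffer only wells and 100% = XE-991 inhibitor control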
KCNK9 inh conf – human KCNK9 inhibitor confirmation | shares compounds with KCNK9 block | actives 43% (n = 4,900) | inhibition, % at 10 µM | HEK293 KCNK9 cells, FluxOR thallium flux fluorescence;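 active = thallium signal inhibited by more than 5 SD of the compound-free buffer control wells, on both duplicate plates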;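 note: 0% = assay buffer control wells without compound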
Kir21 sel – mouse Kir2.1 off-target activity of KCNK9 modulators; Kir2.1 cells, FluxOR thallium flux fluorescence; actives 4% (n = 4,900); shares compounds with KCNK9 block; inhibition, % at 10 µM;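 active = thallium signal drop more than 5 SD beyond the mean of the no-compound control wells, seen in both duplicate plates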;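 note: signal is fluorescence rise after thallium addition divided by baseline fluorescence; plate controls were assay buffer only for no effect and full block by chlorpromazine control for full effect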
HEK293 Tl ctr – second check of KCNK9 modulator effects in non-induced HEK293 cells | FluxOR thallium flux | inhibition, % at 10 µM | actives 40% (n = 4,900) | shares compounds with KCNK9 block;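 active = thallium signal drop beyond 5 SD of the untreated control mean, on both duplicate plates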;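 note: plate controls were buffer only IC0 wells for no effect and SID17386958 at its maximal inhibitory level for full effect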
KCNK3 inh conf – confirmation of human KCNK3 two-pore domain potassium channel inhibitors; ratio percent of control, % at 10 µM; CHO-KCNK3 thallium flux, FluxOR fluorescence; 0% buffer, 100% carvedilol maximal block; shares compounds with KCNK3 block; AID 651638; actives 99% (n = 2,400);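 active = ratio percent of control, averaged over triplicates, above buffer control mean plus 5 SD, cut at about 64% in these data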;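 note: ratio is the fluorescence rise from min to max over baseline after thallium stimulus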
KCNK3 noninduced – activity in cells without induced KCNK3 expression. actives 40% (n = 2,400). non-induced KCNK3 parental cells, FluxOR thallium flux; hits give low values. thallium flux ratio (lower = more inhibition) at 10 µM. shares compounds with KCNK3 block;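 active = thallium flux ratio, averaged over three wells, more than 5 SD below the buffer control mean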;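 note: host cells are CHO cells without KCNK3 induction; ratio is peak minus trough fluorescence over baseline then normalized to buffer controls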
Active calls of the source: *; i = inactive; nt = no result shown; + = active, no number. Rows were chosen to be rich in hits. Some 3.7% of all compounds tested hit in one or more screens of this group.

SMILES	hERG protect	KCNK9 block	KCNQ1 inh	Kir21 block	KCNQ1 pot	KCNK3 block	KCNQ1 block val	CHO KCNQ1 ctr	KCNQ1 APC inh	KCNQ2 inh	KCNQ1 KCNE1 spec	KCNK3 inh conf	KCNK3 noninduced	others
Cc1cc(C)c(C(=O)CN2C(=O)C(=O)N(C3CCCC3)C2=O)cc1C	nt	nt	nt	nt	nt	i	nt	nt	nt	nt	nt	nt	nt
COc1ccc(-n2cc(-c3ccccc3)c3c(N4CC(C)OC(C)C4)ncnc32)cc1 (configuration not stated)	-35.4	i	12*	-1.33	i	-10.8*	121.0*	0.408	i	141.7%*	170.0%*	114.0*	0.133*
COc1ccc(S(=O)(=O)N2CCN(c3ccc(C)cc3C)CC2)cc1OC	-8.1	i	i	-0.78	i	i	nt	nt	nt	nt	nt	nt	nt
Cn1c(N2CCN(C(c3ccccc3)c3ccccc3)CC2)nc2ccccc21	-14.9	-14.2*	12*	0.69	i	-12.7*	142.5*	0.385	i	142.3%*	+	117.0*	0.157*	KCNK9 inh conf=83.5%*;Kir21 sel=i;HEK293 Tl ctr=i
Cc1ccsc1C(=O)C1CCCN(Cc2cccn2-c2ccc(Cl)cn2)C1 (configuration not stated)	-25.6	i	9*	-4.59*	i	-9.07*	91.5*	0.43	+	71.7%*	57.5%*	127.3*	0.136*
CCCCNC(=S)Nc1ccc(SC(F)F)cc1	-14.3	-7.68*	8*	1.2	i	-10.1*	91.0*	0.487	+	i	61.0%*	120.7*	0.146*
COc1ccccc1N(C(=O)c1snc(C(N)=O)c1N)C(C(=O)NC1CCCCC1)c1cccc(OC)c1OC (configuration not stated)	-13.8	i	i	-1	i	i	nt	nt	nt	nt	nt	nt	nt
O=C(c1nc2ccc(Cl)cn2c1CNCC[C@@H]1C[C@@H]2C=C[C@H]1C2)N1CCCCCCC1	-13.6	i	9*	-4.99	i	i	97.5*	0.466	i	81.7%*	84.0%*	nt	nt	KCNK9 inh conf=i;Kir21 sel=i;HEK293 Tl ctr=i
CC(C)CCNC(=O)COC(=O)c1cc(Br)c(Br)s1	-13.5	i	i	0.67	i	i	nt	nt	nt	nt	nt	nt	nt
COc1ccccc1-c1ccc(SCc2ccc(C)cc2)nn1	-23.7	i	i	0.47	i	i	nt	nt	nt	nt	nt	nt	nt	KCNK9 inh conf=i;Kir21 sel=i;HEK293 Tl ctr=i
Cc1ccc(SCCN2CCN(CC(C)C)CCC2=O)cc1	-8.2	i	i	0.04	i	i	nt	nt	nt	nt	nt	nt	nt	KCNK9 inh conf=i;Kir21 sel=i;HEK293 Tl ctr=i
Cc1cc(SCC(=O)c2ccc(O)c(O)c2)nc2ccccc12	-17.0	i	9*	-1	i	-9.44*	99.5*	0.47	i	i	116.0%*	120.3*	0.142*
CSc1nnnn1-c1c(C)cccc1C	-4.3	i	i	-0.32	i	i	nt	nt	nt	nt	nt	nt	nt
O=C(Cc1c(F)cccc1Cl)N1CCN(S(=O)(=O)c2cccs2)CC1	nt	nt	nt	nt	nt	i	nt	nt	nt	nt	nt	nt	nt
O=C(CNC(=O)N1CC(=O)Nc2ccccc21)Nc1cccc(F)c1	-11.6	i	i	1.22	i	i	nt	nt	nt	nt	nt	nt	nt
CN1CSC2=C(C#N)C(c3cccc(OCc4ccccc4)c3)CC(=O)N2C1 (configuration not stated)	-7.3	i	i	0.26	i	i	nt	nt	nt	nt	nt	nt	nt	KCNK9 inh conf=i;Kir21 sel=i;HEK293 Tl ctr=i
CCOC(=O)C1CCN(c2c(C(=O)c3ccccc3)cnc3ccc(CC)cc23)CC1	-7.0	-11.1*	7*	1.09	i	-11.6*	134.5*	0.395	nt	128.3%*	192.5%*	109.7*	i	KCNK9 inh conf=28.0%*;Kir21 sel=i;HEK293 Tl ctr=33.5%*
O=C(c1cc(-c2cccnc2)nc2ccccc12)N1CCN(S(=O)(=O)c2ccc(Cl)s2)CC1	nt	nt	nt	nt	nt	i	nt	nt	nt	nt	nt	nt	nt
O=C(Nc1ccc(OC(F)F)c(Cl)c1)c1cccc(OC(F)F)c1	-28.9	-11.6*	12*	0.7	i	-11*	105.5*	0.521	+	i	43.0%*	120.0*	i	KCNK9 inh conf=54.5%*;Kir21 sel=i;HEK293 Tl ctr=i
Fc1ccc(C2c3[nH]c4ccccc4c3CCN2Cc2cccn2-c2ncccn2)cc1 (configuration not stated)	-21.7	-7.81*	6*	0.01	i	-14*	83.5*	0.44	nt	72.0%*	97.0%*	121.3*	0.152*
Cc1ccc(Cl)cc1N1CCN(Cc2cc3c(cc2O)CCC3)CC1	-15.5	i	i	-0.21	i	i	nt	nt	nt	nt	nt	nt	nt	KCNK9 inh conf=i;Kir21 sel=i;HEK293 Tl ctr=i
O=C(Cc1cccs1)NCCSc1c(-c2ccc(Cl)cc2)[nH]c2ccccc12	-16.9	-13.8*	19*	1.24	i	-14.4*	134.0*	0.345*	nt	124.0%*	186.0%*	132.0*	0.146*	KCNK9 inh conf=53.5%*;Kir21 sel=i;HEK293 Tl ctr=32.0%*
CCOC(=O)c1c(C)n(-c2ccc(C)cc2)c2ccc(O)c(CN(C)C)c12	-24.3	i	6*	-3.42	i	-9.8*	37.5*	0.484	nt	i	i	117.0*	0.151*
CN(C)S(=O)(=O)c1cccc(NC(=O)Cc2ccc(Cl)cc2)c1	-0.9	i	i	-1.35	i	i	nt	nt	nt	nt	nt	nt	nt
